Key:
[1] = Plasma glucose-lowering activity at a dosage of 0.005% in the diet in KKA(y) mice.; assay type: functional, Mus musculus
Outline: (§1)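 KKAy mice (9–13 weeks old), five per group, grouped by blood glucose after 3 d on powdered CE-2 chow. Dietary admixture at 0.001, 0.005 or 0.01% for 4 d, food and water ad libitum. Orbital-vein plasma glucose measured enzymatically and expressed as maximum percent reduction versus control; Dunnett's test.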

[2] = Plasma lipid-lowering activity at a dosage of 0.005% in the diet in KKA(y) mice.; assay type: functional, Mus musculus
Outline: (§2)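 KKAy mice (9–13 weeks old), five per group, on powdered CE-2 diet containing compound at 0.001, 0.005 or 0.01% for 4 d. Plasma triglyceride from orbital-vein blood measured enzymatically and reported as maximum percent reduction from control; Dunnett's test; less than 10% reduction flagged.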

[3] = Plasma glucose-lowering activity at a dosage of 0.001% in the diet in KKAy mice; assay type: functional, Mus musculus; outline: as §1
[4] = Plasma lipid-lowering activity at a dosage of 0.001% in the diet in KKAy mice; assay type: functional, Mus musculus; outline: as §2
Mus musculus [5] = species: Mus musculus; experiment: Effective dose for 25% reduction in plasma glucose-lowering activity of KKAy mice; assay type: functional
Outline: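 KKAy mice (9–13 weeks old), five per group, allocated by blood glucose after 3 d on powdered CE-2 chow. Compounds given as dietary admix at three levels chosen from first screening, 4 d ad libitum. Orbital-vein plasma glucose assayed enzymatically. Dose in mg/kg/d computed from food intake and body weight; ED25 derived by linear regression.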

Rattus norvegicus [6] = species: Rattus norvegicus; experiment: Effective dose for 25% reduction in plasma glucose-lowering activity in Wistar fatty rats; assay type: functional
Outline: (§3)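 Wistar fatty rats (10–15 weeks old), five per group, allocated by plasma glucose and triglyceride. Oral dosing by stomach tube once daily for 6 d at three doses, suspended in 0.5% methyl cellulose; CE-2 pellets and water ad libitum. Tail-vein plasma glucose measured; ED25 taken from the three-dose response by linear regression.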

RXR alpha/PPAR gamma = molecular target: T1, RXR alpha/PPAR gamma (Homo sapiens, UniProt P19793+P37231); experiment: Transcriptional activation in COS cells expressing PPAR gamma and RXR alpha
T1 sequence (P37231 whole entry): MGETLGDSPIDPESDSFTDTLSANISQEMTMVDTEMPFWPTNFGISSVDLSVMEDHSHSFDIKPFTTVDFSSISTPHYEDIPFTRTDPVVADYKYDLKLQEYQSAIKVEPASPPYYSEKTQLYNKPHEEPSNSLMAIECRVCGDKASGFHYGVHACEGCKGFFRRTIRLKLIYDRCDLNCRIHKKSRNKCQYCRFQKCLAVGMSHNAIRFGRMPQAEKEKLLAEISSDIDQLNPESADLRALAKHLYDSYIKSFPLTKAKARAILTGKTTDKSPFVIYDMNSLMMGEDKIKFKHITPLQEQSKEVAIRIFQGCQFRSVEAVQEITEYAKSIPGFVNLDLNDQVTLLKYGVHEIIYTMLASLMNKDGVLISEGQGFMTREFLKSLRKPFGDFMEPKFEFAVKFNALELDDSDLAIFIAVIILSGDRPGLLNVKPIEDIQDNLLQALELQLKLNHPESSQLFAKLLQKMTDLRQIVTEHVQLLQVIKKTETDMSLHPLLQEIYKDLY
T1 sequence (P19793 whole entry): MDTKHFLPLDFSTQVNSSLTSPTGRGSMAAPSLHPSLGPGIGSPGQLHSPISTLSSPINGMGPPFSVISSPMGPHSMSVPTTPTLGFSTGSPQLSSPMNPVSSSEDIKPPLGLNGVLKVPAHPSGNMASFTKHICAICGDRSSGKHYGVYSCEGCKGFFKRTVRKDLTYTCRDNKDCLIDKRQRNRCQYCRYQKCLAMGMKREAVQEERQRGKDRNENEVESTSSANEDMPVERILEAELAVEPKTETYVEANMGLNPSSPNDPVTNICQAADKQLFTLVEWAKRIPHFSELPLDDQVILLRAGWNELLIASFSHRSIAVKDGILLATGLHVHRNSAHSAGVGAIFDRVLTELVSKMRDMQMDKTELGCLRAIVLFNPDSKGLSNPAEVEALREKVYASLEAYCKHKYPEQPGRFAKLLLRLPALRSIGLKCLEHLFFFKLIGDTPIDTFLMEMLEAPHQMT

[7] = Plasma lipid-lowering activity at a dosage of 0.01% in the diet in KKAy mice; assay type: functional, Mus musculus; outline: as §2
Rattus norvegicus [8] = species: Rattus norvegicus; experiment: Effective dose for 25% reduction in glucose-lowering activity in Wistar fatty rats; assay type: functional; outline: as §3
Mus musculus [9] = species: Mus musculus; experiment: Effective dose for 25% reduction in plasma lipid-lowering activity in KKAy mice; assay type: functional
Outline: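 Male/female not stated; KKAy mice, 9–13 weeks old, fed powdered CE-2 chow 3 d, grouped (five per group) by blood glucose. Compounds given as dietary admixture at three levels (0.01, 0.005 or 0.001% in diet) for 4 d. Orbital-vein plasma triglyceride measured enzymatically as % reduction vs control; dose (mg/kg/d) from food intake and body weight; ED25 by linear regression.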

[10] = Rattus norvegicus, Plasma, read-out: ED25

Structure (SMILES) | Activity [1] | Activity [2] | Activity [3] | Activity [4] | further results
COc1cc(CCCC2OC(=O)NC2=O)ccc1OCc1nc(-c2ccccc2)oc1C (centres undefined) | 61 | 75 | 48 | – | –
Cc1oc(-c2ccccc2)nc1CCOc1ccc(CCCCCC2OC(=O)NC2=O)cc1 (centres undefined) | 23 | 17 | – | – | –
Cc1oc(-c2ccco2)nc1COc1ccc(CCCC2OC(=O)NC2=O)cc1 (centres undefined) | 61 | 58 | 38 | – | –
Cc1oc(-c2ccccc2)nc1COc1ccc(/C=C/C=C2/OC(=O)NC2=O)cc1 | 23 | 29 | – | – | –
Cc1oc(-c2ccccc2)nc1CCC(O)c1ccc(CCCC2OC(=O)NC2=O)cc1 (centres undefined) | 23 | 22 | – | – | –
COc1cc(CCCC2SC(=O)NC2=O)ccc1OCc1nc(-c2ccccc2)oc1C (centres undefined) | 54 | 58 | 12 | 24 | ED25 (Mus musculus [5]): 3.17 mg/kg/day
Cc1oc(-c2ccccc2)nc1CCOc1ccc(CCC2OC(=O)NC2=O)cc1 (centres undefined) | 56 | 53 | 18 | 15 | ED25 (Mus musculus [5]): 4.83 mg/kg/day
Cc1oc(-c2cc3ccccc3o2)nc1COc1ccc(CCCC2OC(=O)NC2=O)cc1 (centres undefined) | 47 | 71 | 27 | 12 | –
COc1cc(CCCC2OC(=O)NC2=O)ccc1OCc1nc(-c2ccco2)oc1C (stereo in doubt; 64) | 58 | 74 | 39 | < 10 | ED25 (Rattus norvegicus [6]): 0.069 mg/kg/day; EC50 (RXR alpha/PPAR gamma): 24.1 nM
Cc1oc(-c2ccccc2)nc1COc1cccc(CCCC2OC(=O)NC2=O)c1 (centres undefined) | 32 | – | – | – | Activity [7]: 47
Cc1oc(-c2ccccc2)nc1COc1ccc(CCCCC2OC(=O)NC2=O)cc1 (centres undefined) | 43 | 51 | – | – | –
Cc1oc(-c2ccccc2)nc1CCOc1ccc(CCC2SC(=O)NC2=O)cc1 (centres undefined) | 14 | 32 | – | – | –
COc1cc(CCCC2OC(=O)NC2=O)ccc1OCc1nc(-c2ccco2)oc1C (stereo in doubt; (+)-64) | – | – | 45 | 32 | ED25 (Rattus norvegicus [6]): 0.05 mg/kg/day; EC50 (RXR alpha/PPAR gamma): 8.87 nM
Cc1oc(-c2ccccc2)nc1CCOc1ccc(/C=C/C=C2\SC(=O)NC2=O)cc1 | 13 | 13 | – | – | –
Cc1oc(-c2ccc3ccccc3c2)nc1COc1ccc(CCCC2OC(=O)NC2=O)cc1 (centres undefined) | 55 | 72 | 45 | 40 | ED25 (Rattus norvegicus [6]; [10]): 0.178 mg/kg/day; EC50 (RXR alpha/PPAR gamma): 29.3 nM
O=C1NC(=O)C(CCCc2ccc(OCc3coc(-c4ccccc4)n3)cc2)O1 (centres undefined) | 44 | – | – | – | –
Cc1oc(-c2ccccc2)nc1CCOc1ccc(CCCC2OC(=O)NC2=O)cc1 (centres undefined) | 49 | 41 | 11 | 26 | ED25 (Mus musculus [5]): 2.91 mg/kg/day
Cc1oc(-c2ccccc2)nc1COc1ccc(CCC2SC(=O)NC2=O)cc1 (centres undefined) | 24 | 15 | – | – | –

Structure (SMILES) | Activity [1] | Activity [2] | Activity [3] | Activity [4] | further results
Cc1oc(-c2ccccc2)nc1CCCOc1ccc(CC2OC(=O)NC2=O)cc1 (centres undefined) | 30 | 25 | – | – | –
Cc1sc(-c2ccccc2)nc1COc1ccc(CCCC2OC(=O)NC2=O)cc1 (single isomer, unassigned; (-)) | – | – | – | – | EC50 (RXR alpha/PPAR gamma): > 1000 nM; ED25 (Rattus norvegicus [8]): 3 mg/kg/day
Cc1oc(-c2ccccc2)nc1COc1ccc(CCCC2SC(=O)NC2=O)cc1 (centres undefined) | 48 | 37 | <10 | <10 | –
Cc1oc(-c2ccccc2)nc1COc1ccc(CCCCC2SC(=O)NC2=O)cc1 (centres undefined) | 22 | 21 | – | – | –
Cc1oc(-c2ccccc2)nc1CCCc1ccc(CCCC2OC(=O)NC2=O)cc1 (centres undefined) | 22 | 19 | – | – | –
Cc1oc(-c2ccccc2)nc1COc1ccc(CCC2OC(=O)NC2=O)cc1 (centres undefined) | 63 | 60 | 28 | 13 | ED25 (Mus musculus [5]): 1.31 mg/kg/day
Cc1oc(-c2ccccc2)nc1COc1ccccc1CCCC1OC(=O)NC1=O (centres undefined) | 11 | – | – | – | Activity [7]: 33
COc1cc(CCCC2OC(=O)NC2=O)ccc1OCc1nc(-c2ccco2)oc1C (single isomer, unassigned; (-)) | <10 | – | – | < 10 | ED25 (Rattus norvegicus [6]): 0.362 mg/kg/day; EC50 (RXR alpha/PPAR gamma): 35.4 nM
Cc1sc(-c2ccccc2)nc1COc1ccc(CCCC2OC(=O)NC2=O)cc1 (centres undefined) | 43 | 58 | 15 | 17 | ED25 (Rattus norvegicus [6]; [10]): 0.5 mg/kg/day; EC50 (RXR alpha/PPAR gamma): 813 nM
Cc1oc(-c2cc3ccccc3s2)nc1COc1ccc(CCCC2OC(=O)NC2=O)cc1 (centres undefined) | 48 | 62 | 25 | 24 | –
Cc1oc(-c2ccccc2)nc1COc1ccc(CCCC2OC(=O)NC2=O)cn1 (centres undefined) | 54 | 82 | 53 | 69 | ED25 (Rattus norvegicus [6]; [10]): 0.048 mg/kg/day; EC50 (RXR alpha/PPAR gamma): 16.5 nM
CC1(COc2ccc(CC3SC(=O)NC3=O)cc2)CCCCC1 (centres undefined) [CIGLITAZONE] | – | – | – | – | ED25 (Mus musculus [9]): 25 mg/kg/day
Cc1oc(-c2cccc3ccccc23)nc1COc1ccc(CCCC2OC(=O)NC2=O)cc1 (centres undefined) | 23 | – | – | – | –
Cc1oc(-c2ccccc2)nc1COc1ccc(CCCCCC2SC(=O)NC2=O)cc1 (centres undefined) | 19 | <10 | – | – | –
Cc1oc(-c2ccccc2)nc1COc1ccc(CCCC2OC(=O)NC2=O)cc1 (centres undefined) | 61 | 83 | 53 | 55 | ED25 (Rattus norvegicus [6]; [10]): 0.078 mg/kg/day; EC50 (RXR alpha/PPAR gamma): 119 nM; ED25 (Mus musculus [5]): 0.402 mg/kg/day
Cc1oc(-c2ccccc2)nc1COc1ccc(CCCCCC2OC(=O)NC2=O)cc1 (centres undefined) | 45 | 59 | – | – | –
Cc1oc(-c2ccccc2)nc1CCOc1ccc(CCCCC2OC(=O)NC2=O)cc1 (centres undefined) | 27 | 27 | – | – | –
Cc1oc(-c2ccccc2)nc1CCC(=O)c1ccc(CCCC2OC(=O)NC2=O)cc1 (centres undefined) | 32 | 17 | – | – | –

From ChEMBL document CHEMBL1135907, “Novel 5-substituted 2,4-thiazolidinedione and 2,4-oxazolidinedione derivatives as insulin sensitizers with antidiabetic activities” (J Med Chem, 2002)
